ChEMBL document CHEMBL5705905, “Pharmacological targeting of kinases MST1 and MST2 augments tissue repair and regeneration” (Sci Transl Med, 2016)
pIC50: −log10 of the molar value. The source made the active and inactive calls. The calls are words filed in the database; no cut-off is given here.

Tests used:
[1] = molecular target: Ribosomal protein S6 kinase alpha-5 (Homo sapiens) (UniProt O75582); experiment: Inhibition of N-terminal kinase domain RPS6KA5 (unknown origin) assessed as remaining activity at 1 uM by Kinome scan method relative to control
[2] = system: Tyrosine-protein kinase ABL1 (Homo sapiens), P00519 [M351T]; experiment: Inhibition of phosphorylated ABL1 M351T mutant (unknown origin) assessed as remaining activity at 1 uM by Kinome scan method relative to control
[3] = molecular target: Mitogen-activated protein kinase kinase kinase 14 (Homo sapiens) (UniProt Q99558); experiment: Inhibition of NIK (unknown origin) assessed as remaining activity at 1 uM by Kinome scan method relative to control
Sequence of Mitogen-activated protein kinase kinase kinase 14 (Homo sapiens) (Q99558 whole entry, looked up): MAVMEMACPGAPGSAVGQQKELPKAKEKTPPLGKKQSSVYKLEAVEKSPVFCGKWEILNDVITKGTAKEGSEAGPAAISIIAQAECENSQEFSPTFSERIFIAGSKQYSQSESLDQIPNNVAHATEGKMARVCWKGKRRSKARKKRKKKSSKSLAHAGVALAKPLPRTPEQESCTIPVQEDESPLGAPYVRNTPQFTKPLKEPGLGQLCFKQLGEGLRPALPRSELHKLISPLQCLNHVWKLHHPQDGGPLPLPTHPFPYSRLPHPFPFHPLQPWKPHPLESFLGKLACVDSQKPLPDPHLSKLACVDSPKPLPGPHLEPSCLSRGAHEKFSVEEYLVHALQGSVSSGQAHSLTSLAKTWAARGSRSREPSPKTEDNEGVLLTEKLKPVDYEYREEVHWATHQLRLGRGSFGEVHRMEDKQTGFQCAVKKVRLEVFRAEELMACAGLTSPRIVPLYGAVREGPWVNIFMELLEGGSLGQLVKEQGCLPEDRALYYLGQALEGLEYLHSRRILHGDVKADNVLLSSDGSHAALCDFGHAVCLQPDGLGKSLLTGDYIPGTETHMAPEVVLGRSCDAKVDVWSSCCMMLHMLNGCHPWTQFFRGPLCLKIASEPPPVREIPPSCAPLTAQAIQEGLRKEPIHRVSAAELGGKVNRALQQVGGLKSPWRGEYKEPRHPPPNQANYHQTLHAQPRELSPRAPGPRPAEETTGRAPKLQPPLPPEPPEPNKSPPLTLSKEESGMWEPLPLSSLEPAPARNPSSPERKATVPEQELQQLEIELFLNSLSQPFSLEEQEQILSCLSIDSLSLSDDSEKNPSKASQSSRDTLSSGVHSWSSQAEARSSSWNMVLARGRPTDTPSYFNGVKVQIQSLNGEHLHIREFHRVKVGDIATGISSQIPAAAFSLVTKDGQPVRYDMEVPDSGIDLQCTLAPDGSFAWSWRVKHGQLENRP

[4] = molecular target: Serine/threonine-protein kinase 25 (Homo sapiens) (UniProt O00506); experiment: Inhibition of YSK1 (unknown origin) assessed as remaining activity at 1 uM by Kinome scan method relative to control
Sequence of Serine/threonine-protein kinase 25 (Homo sapiens) (O00506 whole entry, looked up): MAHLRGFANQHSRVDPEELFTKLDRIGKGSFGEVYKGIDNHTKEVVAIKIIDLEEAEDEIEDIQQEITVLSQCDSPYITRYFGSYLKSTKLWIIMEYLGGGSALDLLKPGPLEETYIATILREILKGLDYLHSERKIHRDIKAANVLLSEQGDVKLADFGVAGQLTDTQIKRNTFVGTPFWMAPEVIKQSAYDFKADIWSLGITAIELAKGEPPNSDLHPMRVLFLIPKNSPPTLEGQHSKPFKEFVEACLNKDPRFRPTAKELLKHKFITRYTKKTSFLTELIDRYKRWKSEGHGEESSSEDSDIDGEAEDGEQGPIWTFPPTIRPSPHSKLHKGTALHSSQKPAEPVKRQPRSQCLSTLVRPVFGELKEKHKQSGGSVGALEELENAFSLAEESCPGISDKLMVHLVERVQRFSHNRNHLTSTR

[5] = molecular target: Serine/threonine-protein kinase TBK1 (Homo sapiens) (UniProt Q9UHD2); experiment: Inhibition of TBK1 (unknown origin) assessed as remaining activity at 1 uM by Kinome scan method relative to control
[6] = Acute toxicity in mouse assessed as increase in CK19-positive cells at 1 mg/kg,ip administrated once a daily for 3 weeks by H and E staining based immunohistochemical analysis relative to control; format: organism-based, Liver; details: in vivo, 504 h
Outline: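 Postnatal mice dosed from 10 days of age with vehicle or 1 mg/kg once per day for 21 days (3 weeks). Vehicle is 0.1% citric acid aqueous solution containing 20% Kolliphor HS 15. Liver sections stained with H&E and by IHC for CK19 and BrdU, with positive cells quantified (n = 3). Liver/body weight ratio recorded (n = 4). Values are means ± SD versus vehicle, Student's t test.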

[7] = Acute toxicity in wild-type mouse assessed as cell proliferation in liver at 3 mg/kg,ip administrated daily for 7 days by Ki67 staining; format: organism-based; details: in vivo, 168 h, time 7 day
Outline: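 Wild-type mice received vehicle or 3 mg/kg i.p. daily for 7 days. Ki67 staining of sections from various tissues with quantification of positive cells, n = 6; means ± SD, Student's t test. Daily weights, physical activity and serum chemistry were also monitored.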

[8] = system: Mast/stem cell growth factor receptor Kit (Homo sapiens), P10721 [L576P]; experiment: Inhibition of KIT L576P mutant (unknown origin) assessed as remaining activity at 1 uM by Kinome scan method relative to control
Mus musculus [9] = experiment: Anti-colitis activity against DSS-induced mouse assessed as high number in nuclear YAP-positive cells at 1 mg/kg, ip administrated daily for 8 days by IHC staining; format: functional, organism-based; details: Colon, time 8.0 day
Outline: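 Wild-type mice received oral DSS for 7 days with vehicle or 1 mg/kg daily. Colon sections were stained by IHC for YAP, BrdU and Ki67, and positive cells were quantified per animal. Means ± SD, n = 10, Student's t test.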

[10] = molecular target: Death-associated protein kinase 2 (Homo sapiens) (UniProt Q9UIK4); experiment: Inhibition of DAPK2 (unknown origin) assessed as remaining activity at 1 uM by Kinome scan method relative to control
Sequence of Death-associated protein kinase 2 (Homo sapiens) (Q9UIK4 whole entry, looked up): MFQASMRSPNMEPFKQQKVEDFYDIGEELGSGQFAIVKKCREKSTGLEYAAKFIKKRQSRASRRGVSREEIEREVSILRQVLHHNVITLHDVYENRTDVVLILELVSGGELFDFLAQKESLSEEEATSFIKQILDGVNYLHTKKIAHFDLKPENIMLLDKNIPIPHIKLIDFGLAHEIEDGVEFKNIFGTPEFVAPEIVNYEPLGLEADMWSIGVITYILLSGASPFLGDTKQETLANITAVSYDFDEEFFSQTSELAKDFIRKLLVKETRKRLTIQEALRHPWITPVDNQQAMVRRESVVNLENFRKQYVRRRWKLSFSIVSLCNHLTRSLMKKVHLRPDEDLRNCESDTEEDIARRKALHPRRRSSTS
Outline: (§1)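 Active-site-dependent competition-binding profiling (KINOMEscan) at 1 μM against a 468-kinase panel; compound supplied from a 10 mM DMSO stock. Read-out is ctrl% = (test signal − positive control signal)/(negative control signal − positive control signal) × 100. DMSO is the negative control (100%) and a control compound the positive control (0%). Lower ctrl% means tighter binding.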

Mus musculus [11] = experiment: In vivo inhibition of MST1/2 in mouse assessed as block in MOB1 phosphorylation level at 1 mg/kg, ip administration by immunoblot analysis; format: functional, organism-based
Outline: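 Wild-type mice received escalating intraperitoneal doses, and livers were collected 3 h later. Liver lysates were immunoblotted for p-MOB1 and quantified relative to controls. Means ± SD, n = 3, Student's t test.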

[12] = molecular target: Dual specificity tyrosine-phosphorylation-regulated kinase 1A (Homo sapiens) (UniProt Q13627); experiment: Inhibition of DYRK1A (unknown origin) assessed as remaining activity at 1 uM by Kinome scan method relative to control
[13] = molecular target: Inhibitor of nuclear factor kappa-B kinase subunit epsilon (Homo sapiens) (UniProt Q14164); experiment: Inhibition of IKK-epsilon (unknown origin) assessed as remaining activity at 1 uM by Kinome scan method relative to control
[14] = molecular target: Serine/threonine-protein kinase 3 (Homo sapiens) (UniProt Q13188); details: dose 100.0 µM
[15] = molecular target: Serine/threonine-protein kinase 33 (Homo sapiens) (UniProt Q9BYT3); experiment: Inhibition of STK33 (unknown origin) assessed as remaining activity at 1 uM by Kinome scan method relative to control
[16] = molecular target: Insulin receptor-related protein (Homo sapiens) (UniProt P14616); experiment: Inhibition of INSRR (unknown origin) assessed as remaining activity at 1 uM by Kinome scan method relative to control
[17] = molecular target: T1, Serine/threonine-protein kinase 3 (Homo sapiens, UniProt Q13188)
T1 sequence (Q13188 whole entry): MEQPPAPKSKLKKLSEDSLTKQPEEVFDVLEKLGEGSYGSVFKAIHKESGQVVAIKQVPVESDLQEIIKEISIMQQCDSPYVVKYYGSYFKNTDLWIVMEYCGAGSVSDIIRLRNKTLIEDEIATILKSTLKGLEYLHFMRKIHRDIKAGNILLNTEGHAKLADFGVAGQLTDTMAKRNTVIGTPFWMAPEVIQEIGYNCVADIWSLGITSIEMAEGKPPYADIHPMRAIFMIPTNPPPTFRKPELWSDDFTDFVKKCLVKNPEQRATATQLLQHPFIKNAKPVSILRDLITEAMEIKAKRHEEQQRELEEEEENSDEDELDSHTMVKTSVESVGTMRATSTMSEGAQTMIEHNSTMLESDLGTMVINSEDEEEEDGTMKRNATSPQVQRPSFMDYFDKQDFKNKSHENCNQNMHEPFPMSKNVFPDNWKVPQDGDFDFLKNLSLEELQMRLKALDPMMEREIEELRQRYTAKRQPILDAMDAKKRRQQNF

[18] = molecular target: Phosphatidylinositol 4-phosphate 3-kinase C2 domain-containing subunit beta (Homo sapiens) (UniProt O00750); experiment: Inhibition of PIK3C2B (unknown origin) assessed as remaining activity at 1 uM by Kinome scan method relative to control
Sequence of Phosphatidylinositol 4-phosphate 3-kinase C2 domain-containing subunit beta (Homo sapiens) (O00750 whole entry, the tested form may be a part): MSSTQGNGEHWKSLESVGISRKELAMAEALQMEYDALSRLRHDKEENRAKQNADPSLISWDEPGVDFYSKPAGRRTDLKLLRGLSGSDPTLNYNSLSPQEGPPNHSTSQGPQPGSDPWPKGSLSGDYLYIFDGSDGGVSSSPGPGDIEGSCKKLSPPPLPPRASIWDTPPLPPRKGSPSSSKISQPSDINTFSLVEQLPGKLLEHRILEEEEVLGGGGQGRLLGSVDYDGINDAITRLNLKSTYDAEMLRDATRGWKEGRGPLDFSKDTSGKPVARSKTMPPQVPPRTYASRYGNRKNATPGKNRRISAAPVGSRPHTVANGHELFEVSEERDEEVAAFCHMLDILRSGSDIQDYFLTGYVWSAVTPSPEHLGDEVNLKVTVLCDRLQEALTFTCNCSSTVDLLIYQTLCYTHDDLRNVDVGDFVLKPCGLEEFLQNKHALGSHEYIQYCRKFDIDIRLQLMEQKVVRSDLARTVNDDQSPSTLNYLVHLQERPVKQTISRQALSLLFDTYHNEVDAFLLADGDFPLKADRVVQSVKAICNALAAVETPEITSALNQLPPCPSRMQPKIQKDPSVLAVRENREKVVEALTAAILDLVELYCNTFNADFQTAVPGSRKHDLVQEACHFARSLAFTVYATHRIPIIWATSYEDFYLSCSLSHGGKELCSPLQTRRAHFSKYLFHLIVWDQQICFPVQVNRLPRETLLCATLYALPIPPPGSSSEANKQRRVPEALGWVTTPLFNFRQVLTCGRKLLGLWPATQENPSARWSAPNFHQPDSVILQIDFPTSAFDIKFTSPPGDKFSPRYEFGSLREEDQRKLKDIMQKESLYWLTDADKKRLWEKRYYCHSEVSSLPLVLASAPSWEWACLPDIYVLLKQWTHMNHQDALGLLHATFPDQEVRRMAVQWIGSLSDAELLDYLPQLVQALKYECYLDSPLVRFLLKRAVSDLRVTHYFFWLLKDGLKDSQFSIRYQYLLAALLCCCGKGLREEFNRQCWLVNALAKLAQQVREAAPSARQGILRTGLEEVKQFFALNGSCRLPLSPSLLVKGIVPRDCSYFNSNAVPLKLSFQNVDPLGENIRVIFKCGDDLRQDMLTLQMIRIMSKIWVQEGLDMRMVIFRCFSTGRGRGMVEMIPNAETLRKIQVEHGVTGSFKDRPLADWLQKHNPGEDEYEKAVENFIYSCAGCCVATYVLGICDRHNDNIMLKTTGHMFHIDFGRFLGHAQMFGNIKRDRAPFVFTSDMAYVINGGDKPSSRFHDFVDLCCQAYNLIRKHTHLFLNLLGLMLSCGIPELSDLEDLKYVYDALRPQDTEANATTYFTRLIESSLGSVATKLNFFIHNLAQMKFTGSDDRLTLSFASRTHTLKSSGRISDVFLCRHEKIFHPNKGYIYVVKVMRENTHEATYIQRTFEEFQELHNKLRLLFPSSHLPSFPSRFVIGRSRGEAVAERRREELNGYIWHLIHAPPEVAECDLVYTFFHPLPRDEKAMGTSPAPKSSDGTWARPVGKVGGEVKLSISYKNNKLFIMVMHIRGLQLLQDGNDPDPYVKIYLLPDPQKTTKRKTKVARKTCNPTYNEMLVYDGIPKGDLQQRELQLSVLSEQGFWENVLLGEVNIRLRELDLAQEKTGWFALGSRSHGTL

[19] = molecular target: Ephrin type-B receptor 2 (Homo sapiens) (UniProt P29323); experiment: Inhibition of EPHB2 (unknown origin) assessed as remaining activity at 1 uM by Kinome scan method relative to control
Sequence of Ephrin type-B receptor 2 (Homo sapiens) (P29323 whole entry): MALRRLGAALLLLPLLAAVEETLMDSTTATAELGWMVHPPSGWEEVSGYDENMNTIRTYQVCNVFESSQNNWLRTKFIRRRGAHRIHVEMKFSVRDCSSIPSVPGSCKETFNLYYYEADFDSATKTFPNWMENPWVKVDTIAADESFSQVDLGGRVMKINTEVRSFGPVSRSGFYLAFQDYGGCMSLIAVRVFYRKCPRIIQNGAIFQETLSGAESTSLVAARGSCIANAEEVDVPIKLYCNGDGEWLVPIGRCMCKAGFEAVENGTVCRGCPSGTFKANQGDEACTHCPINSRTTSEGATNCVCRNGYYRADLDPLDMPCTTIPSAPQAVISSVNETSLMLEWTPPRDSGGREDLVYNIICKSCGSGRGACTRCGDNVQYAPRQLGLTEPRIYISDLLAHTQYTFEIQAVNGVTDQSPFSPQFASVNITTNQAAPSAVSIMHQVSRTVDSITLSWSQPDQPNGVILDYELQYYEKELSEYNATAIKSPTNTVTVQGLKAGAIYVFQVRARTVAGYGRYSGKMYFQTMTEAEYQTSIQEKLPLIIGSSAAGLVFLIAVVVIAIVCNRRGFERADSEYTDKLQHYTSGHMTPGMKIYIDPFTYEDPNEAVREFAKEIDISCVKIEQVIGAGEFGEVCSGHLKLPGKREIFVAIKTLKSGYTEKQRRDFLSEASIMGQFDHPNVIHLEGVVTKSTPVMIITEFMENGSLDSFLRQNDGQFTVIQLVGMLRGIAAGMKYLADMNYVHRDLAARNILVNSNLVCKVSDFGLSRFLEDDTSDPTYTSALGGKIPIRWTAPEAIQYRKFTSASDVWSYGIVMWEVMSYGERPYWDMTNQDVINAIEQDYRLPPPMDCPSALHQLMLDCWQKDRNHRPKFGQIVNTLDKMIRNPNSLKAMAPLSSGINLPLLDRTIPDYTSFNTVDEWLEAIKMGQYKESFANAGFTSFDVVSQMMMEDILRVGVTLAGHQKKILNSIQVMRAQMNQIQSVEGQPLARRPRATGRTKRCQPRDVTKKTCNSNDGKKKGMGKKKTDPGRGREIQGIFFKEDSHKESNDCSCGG

[20] = molecular target: Casein kinase II subunit alpha' (Homo sapiens) (UniProt P19784); experiment: Inhibition of CSNK2A2 (unknown origin) assessed as remaining activity at 1 uM by Kinome scan method relative to control; outline: as §1
[21] = molecular target: Serine/threonine-protein kinase 16 (Homo sapiens) (UniProt O75716); experiment: Inhibition of STK16 (unknown origin) assessed as remaining activity at 1 uM by Kinome scan method relative to control
[22] = molecular target: Protein kinase C iota type (Homo sapiens) (UniProt P41743); experiment: Inhibition of PRKCI (unknown origin) assessed as remaining activity at 1 uM by Kinome scan method relative to control
Sequence of Protein kinase C iota type (Homo sapiens) (P41743 whole entry): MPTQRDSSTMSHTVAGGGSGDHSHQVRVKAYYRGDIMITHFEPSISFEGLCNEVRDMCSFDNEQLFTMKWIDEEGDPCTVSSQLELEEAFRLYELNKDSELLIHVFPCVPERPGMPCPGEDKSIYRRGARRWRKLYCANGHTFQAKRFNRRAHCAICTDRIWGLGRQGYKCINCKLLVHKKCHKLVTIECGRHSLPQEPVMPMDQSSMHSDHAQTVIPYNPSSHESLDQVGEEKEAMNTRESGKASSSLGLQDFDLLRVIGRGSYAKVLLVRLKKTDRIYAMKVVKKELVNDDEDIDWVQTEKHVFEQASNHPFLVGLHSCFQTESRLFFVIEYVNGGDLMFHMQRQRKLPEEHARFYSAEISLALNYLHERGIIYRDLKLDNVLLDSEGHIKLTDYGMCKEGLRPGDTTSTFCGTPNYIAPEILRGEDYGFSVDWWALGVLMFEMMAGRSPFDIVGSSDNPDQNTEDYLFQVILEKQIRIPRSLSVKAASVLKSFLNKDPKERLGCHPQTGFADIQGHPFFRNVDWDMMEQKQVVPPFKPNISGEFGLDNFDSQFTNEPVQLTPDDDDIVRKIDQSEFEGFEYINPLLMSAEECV

## CN1C(=O)c2sccc2N(C)c2nc(Nc3ccc(S(N)(=O)=O)cc3)ncc21
[1]
  Activity: 97%
[2]
  Activity: 5.5%
[3]
  Activity: 58%
[4]
  Activity: 94%
[5]
  Activity: 90%
[6]
  Activity: 15%
[7]
  Activity: Non-Toxic
[8]
  Activity: 75%
Mus musculus [9]
  Activity: Active
[10]
  Activity: 100%
Mus musculus [11]
  inhibition: Active
[12]
  Activity: 81%
[13]
  Activity: 86%
[14]
  Tm: 62 °C
[15]
  Activity: 97%
[16]
  Activity: 100%
[17]
  pIC50: 7.41
[18]
  Activity: 100%
[19]
  Activity: 100%
[20]
  Activity: 97%
[21]
  Activity: 50%
[22]
  Activity: 94%
